Data from ChEMBL document CHEMBL1129078, “3-(2-Benzofuranyl)quinuclidin-2-ene derivatives: novel muscarinic antagonists” (J Med Chem, 1996).

What was measured:
[1] = molecular target: Muscarinic acetylcholine receptor; test: Receptor binding affinity against Muscarinic acetylcholine receptor from guinea pig urinary bladder was determined using [3H]- QNB as radioligand; type: protein assay, Cavia porcellus
How it was run: (§1)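 Guinea pig urinary bladder dissected in PMSF-containing Krebs-Henseleit pH 7.4 and Polytron-homogenized in ice-cold 50 mM phosphate buffer pH 7.4 with 1 mM PMSF (≤0.3 mg/mL protein). Competition against 2 nM (−)-[3H]QNB; triplicates at 25 °C for 60 min; 10 µM atropine defines nonspecific binding. Pellets from centrifugation were scintillation counted. IC50 taken graphically, Ki by the Jacobs method; means ± SEM, 2–3 experiments.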

[2] = molecular target: Muscarinic acetylcholine receptor; test: Receptor binding affinity against Muscarinic acetylcholine receptor from guinea pig cerebral cortex was determined using [3H]- QNB as radioligand; type: tissue-based, Cavia porcellus
How it was run: (§2)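 Guinea pig cerebral cortex homogenized (Potter-Elvehjem) in ice-cold 50 mM Na/K phosphate buffer pH 7.4 with 1 mM PMSF, ≤0.3 mg/mL protein. Competition with (−)-[3H]QNB (2 nM final), triplicates incubated at 25 °C for 80 min, nonspecific binding with 10 µM atropine. Ended by centrifugation; pellets counted by scintillation. IC50 read graphically, converted to Ki by the Jacobs method; means ± SEM of 2–3 experiments.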

[3] = molecular target: Muscarinic acetylcholine receptor; test: Receptor binding affinity against Muscarinic acetylcholine receptor from guinea pig heart was determined using [3H]- QNB as radioligand; type: protein assay, Cavia porcellus
How it was run: (§3)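 Guinea pig hearts dissected in Krebs-Henseleit pH 7.4 with 1 mM PMSF, Polytron-homogenized in ice-cold 50 mM phosphate/PMSF buffer pH 7.4, ≤0.3 mg/mL protein. Competition against 2 nM (−)-[3H]QNB, triplicates at 25 °C for 80 min, 10 µM atropine nonspecific. Centrifugation, scintillation counting of pellets. Graphical IC50 to Ki by the Jacobs method; means ± SEM, 2–3 experiments.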

[4] = molecular target: Muscarinic acetylcholine receptor; test: Receptor binding affinity against Muscarinic acetylcholine receptor from guinea pig parotid gland was determined using [3H]- QNB as radioligand; type: protein assay, Cavia porcellus
How it was run: (§4)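 Guinea pig parotid glands dissected in Krebs-Henseleit pH 7.4 with 1 mM PMSF, Polytron-homogenized in ice-cold 50 mM phosphate/PMSF pH 7.4, ≤0.3 mg/mL protein. Displacement of 2 nM (−)-[3H]QNB, triplicates at 25 °C for 210 min, 10 µM atropine for nonspecific binding. Centrifugation, then pellet scintillation counting. Ki from graphical IC50 via the Jacobs correction; means ± SEM of 2–3 experiments.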

[5] = molecular target: Muscarinic acetylcholine receptor; test: Receptor binding affinity (Ki) for Muscarinic acetylcholine receptor (heart)was determined by competition radioligand -[3H]- QNB binding assay; type: protein assay, Cavia porcellus; how it was run: as §3
[6] = molecular target: Muscarinic acetylcholine receptor; test: Receptor binding affinity (Ki) against Muscarinic acetylcholine receptor (cerebral cortex) was determined by competition radioligand -[3H]- QNB binding assay; type: tissue-based, Cavia porcellus
How it was run: as §2, with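 “scintillation.” for “scintillation. IC50 read graphically, converted to Ki by the Jacobs method; means ± SEM of 2–3 experiments.”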

[7] = molecular target: Muscarinic acetylcholine receptor; test: Receptor binding affinity (Ki) for Muscarinic acetylcholine receptor (urinary bladder) was determined by competition radioligand -[3H]- QNB binding assay; type: protein assay, Cavia porcellus; how it was run: as §1
[8] = molecular target: Muscarinic acetylcholine receptor; test: Receptor binding affinity (Ki) for Muscarinic acetylcholine receptor (parotid glands) was determined by competition radioligand -[3H]- QNB binding assay; type: protein assay, Cavia porcellus
How it was run: as §4, with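 “counting.” for “counting. Ki from graphical IC50 via the Jacobs correction; means ± SEM of 2–3 experiments.”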

Cavia porcellus = species: Cavia porcellus; test: Antimuscarinic potency using isolated guinea pig urinary bladder; type: functional
How it was run: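 Male guinea pigs (~300 g) killed and exsanguinated; urinary bladder smooth muscle strips mounted in 37 °C Krebs-Henseleit baths (pH 7.4, carbogen), ~5 mN resting tension, isometric tension recorded. A control cumulative carbachol curve was run, then washout, ≥15 min rest, and 60 min with a fixed antagonist concentration before a second curve. Dose ratio from graphical EC50s; KB = [A]/(r − 1).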

Row | Structure (SMILES) | Ki [1] | Ki [2] | Ki [3] | Ki [4] | Ki [5] | Ki [6] | Ki [7] | Ki [8] | Kb (Cavia porcellus)
1 | C1=C(c2cc3ncccc3o2)C2CCN1CC2 | 83 nM | 21 nM | 61 nM | 110 nM |  |  |  |  | 
2 | COc1cc(C=O)cc2cc(C3=CN4CCC3CC4)oc12 |  |  |  |  | 2040 nM | 1170 nM | 3900 nM | 7600 nM | 
3 | OCc1cc(I)c2oc(C3=CN4CCC3CC4)cc2c1 | 802 nM | 197 nM | 462 nM | 970 nM |  |  |  |  | 
4 | O=Cc1cc(I)c2oc(C3=CN4CCC3CC4)cc2c1 |  |  |  |  | 517 nM | 221 nM | 1000 nM | 1300 nM | 
5 | C1=C(c2cc3cc(-c4ccccc4)ccc3o2)C2CCN1CC2 |  |  |  |  | 376 nM | 289 nM | 332 nM | 410 nM | 
6 | O=[N+]([O-])c1cc(I)c2oc(C3=CN4CCC3CC4)cc2c1 | 1600 nM | > 150 nM | 1900 nM | > 1000 nM |  |  |  |  | 
7 | Brc1c(C2=CN3CCC2CC3)oc2ccccc12 |  |  |  |  | 106 nM | 40 nM | 116 nM | 161 nM | 
8 | C1=C(c2cc3cccc(-c4ccccc4)c3o2)C2CCN1CC2 |  |  |  |  | 260 nM | 135 nM | 330 nM | 410 nM | 
9 | N#Cc1ccc2oc(C3=CN4CCC3CC4)cc2c1 |  |  |  |  | 160 nM | 60 nM |  | 236 nM | 
10 | Cc1c(C2=CN3CCC2CC3)oc2ccccc12 |  |  |  |  | 77.8 nM | 25.3 nM |  | 204 nM | 
11 | OCc1cc(I)cc2cc(C3=CN4CCC3CC4)oc12 | 2460 nM | 480 nM | 1100 nM | 2700 nM |  |  |  |  | 
12 | O=[N+]([O-])c1ccc2oc(C3=CN4CCC3CC4)cc2c1 |  | 139 nM | 460 nM | 515 nM |  |  |  |  | 
13 | COc1cc(CO)cc2cc(C3=CN4CCC3CC4)oc12 | 9400 nM | 3665 nM | 5400 nM | 20000 nM |  |  |  |  | 10000 nM
14 | C1=C(c2oc3ccccc3c2-c2ccccc2)C2CCN1CC2 |  |  |  |  | 72 nM | 20 nM | 107 nM | 56 nM | 148 nM
15 | O=Cc1cc(I)cc2cc(C3=CN4CCC3CC4)oc12 |  |  |  |  | 314 nM | 358 nM | 600 nM | 2300 nM | 
16 | N#Cc1cc(I)c2oc(C3=CN4CCC3CC4)cc2c1 |  | 440 nM |  |  |  |  |  |  | 
17 | O=Cc1ccc2oc(C3=CN4CCC3CC4)cc2c1 |  |  |  |  | 920 nM | 364 nM | 1300 nM | 1571 nM | 
18 | OCc1ccc2oc(C3=CN4CCC3CC4)cc2c1 | 2900 nM | 1400 nM | 1840 nM | 10700 nM |  |  |  |  | 13400 nM

Second part, led by results:

Row | Ki [1] | Ki [2] | Ki [3] | Ki [4] | Ki [5] | Ki [6] | Ki [7] | Ki [8] | Structure (SMILES) | Kb (Cavia porcellus)
19 |  |  |  |  | 76 nM | 25 nM |  | 76 nM | Cc1cccc2cc(C3=CN4CCC3CC4)oc12 | 
20 |  | 212 nM | 837 nM | 683 nM |  |  |  |  | Nc1ccc2oc(C3=CN4CCC3CC4)cc2c1 | 
21 | 37 nM | 6.3 nM | 34 nM | 30 nM |  |  |  |  | Fc1ccc2oc(C3=CN4CCC3CC4)cc2c1 | 
22 |  |  |  |  | 86 nM | 39 nM | 156 nM | 109 nM | Brc1ccc2oc(C3=CN4CCC3CC4)cc2c1 | 178 nM
23 | 2000 nM | 330 nM | 1360 nM | 1024 nM |  |  |  |  | OCc1cccc2cc(C3=CN4CCC3CC4)oc12 | 
24 |  |  |  |  | 1612 nM | 648 nM | 1700 nM | 3023 nM | O=Cc1cccc2cc(C3=CN4CCC3CC4)oc12 | 
25 |  |  |  |  | 44 nM | 15 nM | 97 nM | 216 nM | Brc1cccc2cc(C3=CN4CCC3CC4)oc12 | 123 nM
26 |  |  |  |  | 238 nM | 116 nM | 364 nM | 295 nM | Cc1ccc2oc(C3=CN4CCC3CC4)cc2c1 | 
